Results published in ChEMBL document CHEMBL4706589, “Discovery of 5-bromo-4-phenoxy-N-phenylpyrimidin-2-amine derivatives as novel ULK1 inhibitors that block autophagy and induce apoptosis in non-small cell lung cancer” (Eur J Med Chem, 2020).
Activity calls are given as the source filed them. The rule behind the calls is not given here.

Columns and labels:
[1] = molecular target: T1, Serine/threonine-protein kinase ULK1 (Homo sapiens) (UniProt O75385); experiment: Inhibition of recombinant human ULK1 at 10 uM preincubated for 60 mins followed by substrate addition and measured after 30 mins by ADP-glo assay; settings: time 90.0 min
T1 sequence (whole entry): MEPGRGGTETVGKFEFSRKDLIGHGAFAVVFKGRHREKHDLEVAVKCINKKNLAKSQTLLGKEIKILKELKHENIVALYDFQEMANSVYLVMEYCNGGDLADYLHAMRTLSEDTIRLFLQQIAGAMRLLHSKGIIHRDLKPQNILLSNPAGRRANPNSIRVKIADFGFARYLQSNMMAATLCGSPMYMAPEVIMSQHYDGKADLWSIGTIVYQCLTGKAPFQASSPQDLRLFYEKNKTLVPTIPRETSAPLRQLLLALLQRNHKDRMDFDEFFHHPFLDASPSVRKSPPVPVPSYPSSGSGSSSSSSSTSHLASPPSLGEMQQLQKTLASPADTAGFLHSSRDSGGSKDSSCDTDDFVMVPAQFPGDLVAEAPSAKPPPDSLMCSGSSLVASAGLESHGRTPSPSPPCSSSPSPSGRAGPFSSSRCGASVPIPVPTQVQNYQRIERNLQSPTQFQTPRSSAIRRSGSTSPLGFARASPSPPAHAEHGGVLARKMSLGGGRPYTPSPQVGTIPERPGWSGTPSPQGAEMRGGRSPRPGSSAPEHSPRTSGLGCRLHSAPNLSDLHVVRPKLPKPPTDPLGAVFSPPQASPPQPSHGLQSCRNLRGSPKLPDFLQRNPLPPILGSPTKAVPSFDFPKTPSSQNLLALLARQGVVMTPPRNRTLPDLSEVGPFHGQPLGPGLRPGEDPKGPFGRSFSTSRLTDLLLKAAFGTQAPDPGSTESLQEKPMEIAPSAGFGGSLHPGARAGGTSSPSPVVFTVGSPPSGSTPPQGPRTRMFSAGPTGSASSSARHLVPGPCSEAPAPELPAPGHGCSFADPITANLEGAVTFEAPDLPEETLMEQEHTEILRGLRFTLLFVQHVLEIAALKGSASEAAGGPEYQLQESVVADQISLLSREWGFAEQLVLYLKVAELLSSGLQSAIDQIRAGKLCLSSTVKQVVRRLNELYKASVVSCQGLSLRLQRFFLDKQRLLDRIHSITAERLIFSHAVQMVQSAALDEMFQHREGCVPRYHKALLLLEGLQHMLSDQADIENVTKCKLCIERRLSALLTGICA
Summary of the method: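 Recombinant ULK1 activity was measured by ADP-Glo luminescence of ADP formed, in 40 mM Tris pH 7.5, 20 mM MgCl₂, 0.1 mg/ml BSA and […]. After the kinase reaction, plates were mixed 2 min and held 40 min at room temperature. Detection reagent was then added for 30 min at room temperature before luminescence was read.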

[2] = tested on: A549; experiment: Antiproliferative activity against human A549 cells assessed as reduction in cell viability after 24 hrs by MTT assay; type: functional, cell-based; settings: A549, 24 h
Summary of the method: (§1)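 Cells seeded at 5.5 × 10⁴ cells/mL in 96-well plates and grown 24 h before exposure to graded compound concentrations. Viability read by MTT after 24 h. A549, MCF-7 and MDA-MB-468 were kept in DMEM with 10% FBS under 5% CO₂; HL60 and U937 in RPMI 1640 with 10% FBS. IC50 taken as mean of triplicate tests.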

[3] = tested on: U-937; experiment: Antiproliferative activity against human U937 cells assessed as reduction in cell viability after 24 hrs by MTT assay; type: functional, cell-based; settings: U-937, 24 h; summary of the method: as §1
[4] = tested on: HL-60; experiment: Antiproliferative activity against human HL60 cells assessed as reduction in cell viability after 24 hrs by MTT assay; type: functional, cell-based; settings: HL-60, 24 h; summary of the method: as §1
[5] = tested on: MDA-MB-468; experiment: Antiproliferative activity against human MDA-MB-468 cells assessed as reduction in cell viability after 24 hrs by MTT assay; type: functional, cell-based; settings: MDA-MB-468, 24 h; summary of the method: as §1
[6] = tested on: MCF7; experiment: Antiproliferative activity against human MCF-7 cells assessed as reduction in cell viability after 24 hrs by MTT assay; type: functional, cell-based; settings: MCF7, 24 h; summary of the method: as §1
[7] = molecular target: T1, Serine/threonine-protein kinase ULK1 (Homo sapiens); experiment: Inhibition of human ULK1 in human A549 cells under normal condition assessed as decrease in phosphorylated-Beclin 1(ser15) level by immunoblotting analysis; type: cell-based
Summary of the method: (§2)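 Treated A549 cells, adherent and floating, were collected and lysed in RIPA buffer with protease and phosphatase inhibitors. Lysates were spun at 12,000 g, 4 °C, 15 min, and protein measured by BCA. Proteins were run on SDS-PAGE and moved to nitrocellulose, blocked 1 h in TBST with 5% skim milk, and probed overnight at 4 °C with primary antibodies. HRP secondary antibody was applied 1 h at room temperature, with ECL detection.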

[8] = molecular target: T1, Serine/threonine-protein kinase ULK1 (Homo sapiens); experiment: Inhibition of human ULK1 in human A549 cells under nutrient starvation condition assessed as decrease in phosphorylated-Beclin 1(ser15) level by immunoblotting analysis; type: cell-based; summary of the method: as §2
[9] = molecular target: T1, Serine/threonine-protein kinase ULK1 (Homo sapiens); experiment: Inhibition of human ULK1 in human A549 cells under normal condition assessed as decrease in phosphorylated-Atg13 (ser318) level by immunoblotting analysis; type: cell-based; summary of the method: as §2
[10] = molecular target: T1, Serine/threonine-protein kinase ULK1 (Homo sapiens); experiment: Inhibition of human ULK1 in human A549 cells under nutrient starvation condition assessed as decrease in phosphorylated- Atg13 (ser318) level by immunoblotting analysis; type: cell-based; summary of the method: as §2
[11] = molecular target: T1, Serine/threonine-protein kinase ULK1 (Homo sapiens); experiment: Induction of downregulation of ULK1-mediated autophagy in human A549 cells assessed as phosphorylation at Ser317 preincubated for 24 hrs by Western blot analysis; type: cell-based; settings: dose microM <=8, time 24.0 hrs; summary of the method: as §2
[12] = molecular target: T1, Serine/threonine-protein kinase ULK1 (Homo sapiens); experiment: Inhibition of ULK1 mediated autophagy in human A549 cells assessed as reduction in conversion of LC3 1 to LC3-2 at 2 to 8 uM measured after 1 hrs by Western blot analysis; type: cell-based; settings: dose 2-8 µM; summary of the method: as §2
[13] = molecular target: T1, Serine/threonine-protein kinase ULK1 (Homo sapiens); experiment: Inhibition of ULK1 mediated autophagy in human A549 cells assessed as p62 degradation at 2 to 8 uM measured after 1 hrs by Western blot analysis; type: cell-based; settings: dose 2-8 µM; summary of the method: as §2
[14] = molecular target: T1, Serine/threonine-protein kinase ULK1 (Homo sapiens); experiment: Inhibition of ULK1 mediated autophagy in human A549 cells assessed as decrease in beclin1 level at 2 to 8 uM measured after 1 hrs by Western blot analysis; type: cell-based; settings: dose 2-8 µM; summary of the method: as §2
[15] = molecular target: T1, Serine/threonine-protein kinase ULK1 (Homo sapiens); experiment: Inhibition of ULK1 mediated autophagy in human A549 cells transfected with GFP-mRFP-LC3 assessed as increase in LC3 puncta measured after 6 hrs by fluorescence microscopic analysis; type: cell-based
Summary of the method: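 A549 cells were transfected with GFP/mRFP-LC3 for 6 h. Transfected cells were used 24 h later, and LC3 puncta were examined by fluorescence microscopy.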

[16] = tested on: A549; experiment: Induction of apoptosis in human A549 cells assessed as reduction in Bcl2 protein expression at 2 to 8 uM by Western blot analysis; type: functional, cell-based; settings: dose 2-8 µM; summary of the method: as §2
[17] = tested on: A549; experiment: Induction of apoptosis in human A549 cells assessed as increase in Bax protein expression at 2 to 8 uM by Western blot analysis; type: functional, cell-based; settings: dose 2-8 µM; summary of the method: as §2
[18] = tested on: A549; experiment: Induction of apoptosis in human A549 cells assessed as increase in caspase 3 protein expression at 2 to 8 uM by Western blot analysis; type: functional, cell-based; settings: dose 2-8 µM; summary of the method: as §2
[19] = tested on: A549; experiment: Induction of apoptosis in human A549 cells assessed as morphological changes upto 8 uM incubated for 24 hrs in dark by Hoechst 33258 staining based fluorescence microscopy; settings: dose microM <=8, time 24.0 hrs

inhibition [1]: 99.2%
IC50 [2]: 1.94 µM
IC50 [3]: 12.9 µM
IC50 [4]: 10.9 µM
IC50 [5]: 16.8 µM
IC50 [6]: 19.6 µM
inhibition [7]: Active
inhibition [8]: Active
Activity [9]: Active
inhibition [10]: Active
Activity [11]: Dose-dependent effect
inhibition [12]: Active
Activity [13]: Active
inhibition [14]: Active
Activity [15]: Active
SMILES: COc1cc(Nc2ncc(Br)c(Oc3ccc([N+](=O)[O-])cc3F)n2)cc(OC)c1OC
Activity [16]: Active
Activity [17]: Active
Activity [18]: Active
Activity [19]: Dose-dependent effect
